Conditions in all cases: cattle
Series [1] has as its target T1, Amine oxidase [flavin-containing] B (Bos taurus, UniProt P56560).
T1 sequence (P56560 whole entry): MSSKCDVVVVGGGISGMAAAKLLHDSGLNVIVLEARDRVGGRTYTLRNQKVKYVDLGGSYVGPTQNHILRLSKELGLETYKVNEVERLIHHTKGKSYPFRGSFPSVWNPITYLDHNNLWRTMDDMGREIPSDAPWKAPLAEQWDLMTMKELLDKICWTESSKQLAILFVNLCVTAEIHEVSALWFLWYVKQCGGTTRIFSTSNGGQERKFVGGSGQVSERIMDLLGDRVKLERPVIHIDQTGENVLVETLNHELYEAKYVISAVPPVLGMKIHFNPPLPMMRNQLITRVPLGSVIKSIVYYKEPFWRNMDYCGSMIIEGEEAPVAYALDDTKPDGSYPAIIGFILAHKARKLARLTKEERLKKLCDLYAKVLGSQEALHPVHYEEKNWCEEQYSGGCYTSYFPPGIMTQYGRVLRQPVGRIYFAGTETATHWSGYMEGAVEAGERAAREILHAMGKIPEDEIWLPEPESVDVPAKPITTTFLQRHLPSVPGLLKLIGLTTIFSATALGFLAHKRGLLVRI
Nature of the series: Selectivity ratio for Vmax and KM values against MAO-B enzyme from bovine liver mitochondria. In a few lines: (§1)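 Bovine liver mitochondrial MAO-B, 0.05 unit/mL (unit = 1 μmol benzylamine→benzaldehyde per min; equivalent to 3.7 nmol protein), incubated at 37 °C in 0.1 M sodium phosphate pH 7.4. Reaction started by substrate addition, final 0.1–3.0 mM. Product formation monitored spectrophotometrically, initial rates taken 30–180 s after enzyme addition. Apparent Vmax and KM from double reciprocal plot.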

The target of series [2] is T1, Amine oxidase [flavin-containing] B. The series can be described thus: (§2) Tested against Monoamine oxidase B enzyme from bovine liver mitochondria. In a few lines:
as §1

The target of series [3] is T2, Monoamine oxidase B (MAO-B) (Bos taurus, UniProt P56560).
T2 sequence (P56560 whole entry): T1 sequence (P56560 whole entry)
Described as §2. In a few lines: as §1

The results in this text go back to ChEMBL document CHEMBL1126092, “Design, synthesis, and biological evaluation of novel 4-substituted 1-methyl-1,2,3,6-tetrahydropyridine analogs of MPTP” (J Med Chem, 1992).

With `CN1CC=C(OC(=O)N(C)c2ccccc2)CC1`, the Ratio in series [1] is on record as 67.

In the case of `CN1CC=C(Oc2ccccc2)CC1`, the Ratio in series [1] was 688.

Consider `CN1CC=C(Sc2ccccc2)CC1`, for which the Ratio in series [1] is given as 3425.

Take `CN1CC=C(Cc2ccccc2)CC1`: the Ratio in series [1] came out at 2674.

On to `CN1CC=C(OC(=O)N(C)C)CC1`, for which the Ratio in series [1] was found to be 57.

By Vmax is commonly meant the top rate of the reaction or transport when substrate is in excess. What is called Km is the concentration of substrate that gives half-maximal velocity. Turning to `CN1CC=C(c2ccccc2)CC1`, the Ratio in series [1] is 523. The maximum rate (Vmax) in series [2] was found to be 204 nM/min. The Km in series [3] was 390 µM.
